Source: ChEMBL document CHEMBL1146339, “Improved quantitative structure-activity relationship models to predict antioxidant activity of flavonoids in chemical, enzymatic, and cellular systems” (Bioorg Med Chem, 2007)
Calls of active or inactive are those of the source. The rule behind the calls is not given here.

How the values were obtained:
Format in all cases: functional
[1] = tested on: Radical scavenging activity; experiment: Antioxidant activity assessed as DPPH radical scavenging activity after 20 min
How it was run: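 Percent antiradical activity = (1 − sample/blank absorbance)×100; IC25 from logarithmic regression over 5–6 concentrations; highest concentration tested 400 µM.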

[2] = Antioxidant activity assessed as inhibition of superoxide production by xanthine/xanthine oxidase method
How it was run: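 Superoxide generated from 500 µM xanthine with 3.75 mU/mL xanthine oxidase in 0.1 M phosphate buffer pH 7.5, detected as reduction of 500 µM NBT to monoformazan at 560 nm, 25°C, as rate of absorbance change. IC25 from rate versus log concentration, 5–7 concentrations, top concentration 50 µM.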

[3] = Antioxidant activity in BALB/c mouse BM cells assessed as inhibition of ROS production; conditions: Bone marrow cell
How it was run: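 Whole bone marrow cells flushed from tibias and femurs with phenol red-free HBSS pH 7.4, strained through 70 µm, 1 × 10^6 cells/mL. L-012 (40 µM final) and horseradish peroxidase (8 µg/ml final) added; cells mixed with compound from DMSO stock (1% DMSO final). Luminescence read 60 min every 2 min at 37°C; area under curve gives total signal; IC25 from % inhibition versus log concentration, 5–7 concentrations.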

Compound | IC25 [1] | Activity [2] | IC25 [3] | Activity [1] | IC25 [2]
COc1ccc(-c2oc3ccc(C)cc3c(=O)c2O)cc1OC | 89 µM |  |  |  | 
Oc1ccc(/C=C/c2cc(O)cc(O)c2)cc1 [RESVERATROL] | 349 µM | inactive | 70 µM |  | 
COc1cccc2oc(-c3ccc(O)cc3)cc(=O)c12 |  | inactive | 1270 µM | inactive | 
O=c1cc(-c2ccc(O)c(O)c2)oc2cccc(O)c12 | 1.5 µM |  |  |  | 
O=c1cc(-c2ccc(O)c(O)c2)oc2cc(O)cc(O)c12 [LUTEOLIN] | 12.1 µM |  | 13.7 µM |  | 6.9 µM
O=c1c(O)c(-c2ccc(O)c(O)c2)oc2ccccc12 | 0.7 µM |  | 1.75 µM |  | 0.68 µM
O=c1c(O)c(-c2cc(O)c(O)c(O)c2)oc2cc(O)cc(O)c12 [MYRICETIN] | 41.8 µM |  | 5.2 µM |  | 6.8 µM
COc1cc(O)c2c(=O)cc(-c3ccccc3)oc2c1 [TECHTOCHRYSIN] |  | inactive | 160 µM | inactive | 
O=c1c(O)c(-c2ccc(O)c(O)c2)oc2cc(O)cc(O)c12 [QUERCETIN] | 8.1 µM |  | 3.5 µM |  | 3 µM
COc1ccc(-c2cc(=O)c3c(O)cc(O)cc3o2)cc1 [ACACETIN] |  |  | 1180 µM | inactive | 16.3 µM
COc1cc(-c2cc(=O)c3ccccc3o2)ccc1O |  | inactive | 14.5 µM | inactive | 
O=C(CCc1ccc(O)cc1)c1c(O)cc(O)cc1O [PHLORETIN] |  | inactive | 300 µM | inactive | 
COc1ccc2c(=O)cc(-c3ccccc3)oc2c1O |  | inactive | 3.1 µM | inactive | 
O=c1c(O)c(-c2ccc(O)cc2)oc2ccc(O)cc12 | 4.5 µM |  |  |  | 
O=c1c(O)c(-c2ccccc2)oc2cc(O)cc(O)c12 [GALANGIN] | 86.4 µM | inactive | 4.3 µM |  | 
COc1ccc(-c2cc(=O)c3c(O)cc(O[C@@H]4O[C@H](CO[C@@H]5O[C@@H](C)[C@H](O)[C@@H](O)[C@H]5O)[C@@H](O)[C@H](O)[C@H]4O)cc3o2)cc1O |  | inactive |  | inactive | 
Oc1cc(O)c2c(c1)O[C@H](c1ccc(O)c(O)c1)[C@@H](O)C2 [CIANIDANOL] | 33.3 µM |  | 168 µM |  | 45.8 µM
O=c1cc(-c2ccccc2O)oc2c(O)c(O)ccc12 | 2.1 µM |  | 0.52 µM |  | 1.2 µM
C[C@@H]1O[C@@H](O[C@H]2[C@H](Oc3cc(O)c4c(=O)cc(-c5ccc(O)cc5)oc4c3)O[C@H](CO)[C@@H](O)[C@@H]2O)[C@H](O)[C@H](O)[C@H]1O [RHOIFOLIN] |  |  | 201 µM |  | 7.2 µM
O=c1c(O)c(-c2ccc(O)cc2)oc2cc(O)ccc12 [RESOKAEMPFEROL] | 4.1 µM |  | 23 µM |  | 48 µM

Compound | IC25 [1] | Activity [2] | IC25 [3] | Activity [1] | IC25 [2]
O=c1cc(-c2ccccc2)oc2cc(O)cc(O)c12 [CHRYSIN] |  | inactive | 4480 µM | inactive | 
COc1ccccc1-c1oc2ccccc2c(=O)c1O |  |  | 49 µM | inactive | 
C[C@@H]1O[C@@H](OC[C@H]2O[C@@H](Oc3c(-c4ccc(O)c(O)c4)oc4cc(O)cc(O)c4c3=O)[C@H](O)[C@@H](O)[C@@H]2O)[C@H](O)[C@H](O)[C@H]1O | 12.2 µM |  |  |  | 4.5 µM
COc1c(-c2ccccc2)oc2cc(O)ccc2c1=O |  | inactive | 1050 µM | inactive | 
COc1c(-c2ccc(O)c(O)c2)oc2cc(O)cc(O)c2c1=O [3-O-METHYLQUERCETIN] | 5.9 µM |  | 58 µM |  | 3.6 µM
COc1ccc(C2CC(=O)c3c(O)cc(O[C@@H]4O[C@H](CO[C@@H]5O[C@@H](C)[C@H](O)[C@@H](O)[C@H]5O)[C@@H](O)[C@H](O)[C@H]4O)cc3O2)cc1O (stereo not given in full) |  | inactive |  | inactive | 
O=C1CC(c2ccc(O)cc2)Oc2ccccc21 (stereo not given) [4'-HYDROXY-FLAVANONE] |  | inactive | 3300 µM | inactive | 
COc1ccc(-c2coc3cc(O)cc(O)c3c2=O)cc1 [BIOCHANIN] |  | inactive | 33 µM | inactive | 
CN1CCc2cccc3c2[C@H]1Cc1ccc(O)c(O)c1-3 [APOMORPHINE] |  |  |  |  | 16.2 µM
O=c1cc(-c2cccc(O)c2)oc2c(O)c(O)ccc12 | 2.7 µM |  | 0.8 µM |  | 2.4 µM
O=c1cc(-c2ccccc2)oc2cc(O)c(O)c(O)c12 [BAICALEIN] | 1.5 µM |  | 10.4 µM |  | 2.6 µM
COc1cc([C@@H]2Oc3cc([C@@H]4Oc5cc(O)cc(O)c5C(=O)[C@H]4O)ccc3O[C@H]2CO)ccc1O | 61.4 µM |  | 140 µM |  | 7.7 µM
O=c1cc(-c2cccc(O)c2O)oc2ccccc12 | 0.5 µM |  |  |  | 
O=c1c(O)c(-c2ccc(O)cc2)oc2cc(O)cc(O)c12 [KAEMPFEROL] | 22.6 µM | inactive | 4 µM |  | 
O=c1c(O)c(-c2ccc(O)c(O)c2)oc2cc(O)ccc12 [FISETIN] | 7.9 µM |  | 31 µM |  | 2.7 µM
O=c1cc(-c2ccccc2O)oc2cc(O)cc(O)c12 |  | inactive | 5.7 µM | inactive | 
O=C1CC(c2ccccc2O)Oc2ccccc21 (stereo not given) [2'-HYDROXY-FLAVANONE] |  | inactive | 5620 µM | inactive | 
O=c1cc(-c2ccc(O)cc2)oc2cc(O)cc(O)c12 [APIGENIN] |  | inactive | 113 µM | inactive | 
COc1ccc([C@@H]2CC(=O)c3c(O)cc(O)cc3O2)cc1O [HESPERETIN] | 83 µM | inactive | 647 µM |  | 
O=C1C[C@@H](c2ccc(O)cc2)Oc2cc(O)cc(O)c21 [NARINGENIN] |  | inactive | 551 µM | inactive | 
